Test results taken from ChEMBL document CHEMBL1132384, “Design, synthesis, and evaluation of chromen-2-ones as potent and selective human dopamine D4 antagonists” (J Med Chem, 1999).
Active and inactive are the calls of the source. The calls are words filed in the database; no cut-off is given here.

Experiments:
D(4) dopamine receptor = biological target: T1, D(4) dopamine receptor (Homo sapiens, UniProt P21917); test: Binding affinity using [3H]spiperone displacement from cloned human Dopamine receptor D4.2 expressed in CHO-K1 cells; format: cell-based
T1 sequence (P21917 whole entry): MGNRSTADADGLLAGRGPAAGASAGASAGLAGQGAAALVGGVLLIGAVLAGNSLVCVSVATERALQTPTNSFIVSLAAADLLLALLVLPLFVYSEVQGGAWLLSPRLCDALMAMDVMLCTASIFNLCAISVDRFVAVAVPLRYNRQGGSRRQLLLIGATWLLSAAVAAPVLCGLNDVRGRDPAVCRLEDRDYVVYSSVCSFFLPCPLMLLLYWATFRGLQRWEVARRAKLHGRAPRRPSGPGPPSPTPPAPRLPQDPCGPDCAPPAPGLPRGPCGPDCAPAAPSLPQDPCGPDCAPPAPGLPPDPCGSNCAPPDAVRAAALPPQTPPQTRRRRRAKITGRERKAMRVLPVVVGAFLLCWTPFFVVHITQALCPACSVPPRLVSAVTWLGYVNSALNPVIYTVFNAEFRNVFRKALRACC

[1] = biological target: T2, D(4) dopamine receptor (Homo sapiens) (UniProt P21917); test: Compound was tested for the inhibition of [3H]thymidine uptake in CHO p-5 cells transfected with human Dopamine receptor D4.2; format: functional, cell-based
T2 sequence (whole entry): T1 sequence (P21917 whole entry)
Summary of the method: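 Antagonism of quinpirole (full agonist) stimulated mitogenesis in CHO cells expressing human D4.2. After 18 h, [3H]thymidine 0.25 μCi/well for 2 h, trypsin 1 h, then filtered and counted. Intrinsic activity taken relative to quinpirole; IC50 derived.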

[2] = biological target: Dopamine D2 receptor (Homo sapiens); test: Binding affinity using [3H]spiperone against cloned human Dopamine receptor D2L expressed in CHO-K1 cells
[3] = biological target: T2, D(4) dopamine receptor (Homo sapiens); test: Ratio of receptor binding towards D2 to D4 receptor
Summary of the method: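 Ki from [3H]spiperone displacement at cloned human D2L and D4.2 receptors expressed in CHO-K1 cells. Six concentrations run in triplicate, fitted by nonlinear regression. Ratio taken as D2L Ki over D4.2 Ki.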

Rattus norvegicus [4] = test: Compound was tested for the levels of striatal dopamine synthesis in rat after a dosage of 10 mg/kg intraperitoneally and expressed as % of control animals; format: functional; conditions: route intraperitoneal
Rattus norvegicus [5] = test: Compound was tested for the levels of hippocampal dopamine synthesis in rat after a dosage of 10 mg/kg intraperitoneally and expressed as % of control animals; format: functional, Hippocampus; conditions: route intraperitoneal
Mus musculus = test: Behavioral effect expressed as reversal of prepulse inhibition of acoustic startle in mice, ip; active at 30 mg/kg; format: functional, organism-based; design: dose 30 mg/kg
Summary of the method: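 Vehicle or test compound given ip 15 min before sc saline or apomorphine (0.25 mg/kg); 30-min session of 90 trials after 5-min 70 dB white-noise acclimation, prepulses 2–16 dB over background (20 ms), startle pulses 40 ms. %PPI from 16-dB prepulse; t-test; minimal effective dose reported.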

[6] = biological target: 5-hydroxytryptamine receptor 2A (Bos taurus, UniProt Q75Z89); test: Compound was tested for binding affinity using [3H]ketanserin against 5-hydroxytryptamine 2 receptor
Sequence of 5-hydroxytryptamine receptor 2A (Q75Z89 whole entry): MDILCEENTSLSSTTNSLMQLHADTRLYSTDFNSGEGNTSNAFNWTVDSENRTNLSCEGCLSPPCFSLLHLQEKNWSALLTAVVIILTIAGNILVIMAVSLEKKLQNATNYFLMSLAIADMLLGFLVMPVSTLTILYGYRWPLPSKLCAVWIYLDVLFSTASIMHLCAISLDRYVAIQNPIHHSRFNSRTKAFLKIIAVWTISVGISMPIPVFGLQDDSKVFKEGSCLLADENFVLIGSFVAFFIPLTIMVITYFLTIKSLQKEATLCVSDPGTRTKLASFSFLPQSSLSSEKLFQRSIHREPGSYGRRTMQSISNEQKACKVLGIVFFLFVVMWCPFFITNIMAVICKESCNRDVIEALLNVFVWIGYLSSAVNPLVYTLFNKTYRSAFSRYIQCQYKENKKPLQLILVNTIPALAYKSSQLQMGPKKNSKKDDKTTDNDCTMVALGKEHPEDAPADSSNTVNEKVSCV

Rattus norvegicus [7] = test: Behavioral effect expressed as inhibition of spontaneous motor activity in rats, ip; NA=Not active; format: functional, organism-based
Rattus norvegicus [8] = test: Behavioral effect expressed as inhibition of amphetamine-stimulated locomotor activity in rats, ip; format: functional
[9] = biological target: T3, 5-hydroxytryptamine receptor 1A (Mus musculus, UniProt Q64264); test: Compound was tested for binding affinity using [3H]8-OH-DPAT against 5-hydroxytryptamine 1A receptor
T3 sequence (Q64264 whole entry): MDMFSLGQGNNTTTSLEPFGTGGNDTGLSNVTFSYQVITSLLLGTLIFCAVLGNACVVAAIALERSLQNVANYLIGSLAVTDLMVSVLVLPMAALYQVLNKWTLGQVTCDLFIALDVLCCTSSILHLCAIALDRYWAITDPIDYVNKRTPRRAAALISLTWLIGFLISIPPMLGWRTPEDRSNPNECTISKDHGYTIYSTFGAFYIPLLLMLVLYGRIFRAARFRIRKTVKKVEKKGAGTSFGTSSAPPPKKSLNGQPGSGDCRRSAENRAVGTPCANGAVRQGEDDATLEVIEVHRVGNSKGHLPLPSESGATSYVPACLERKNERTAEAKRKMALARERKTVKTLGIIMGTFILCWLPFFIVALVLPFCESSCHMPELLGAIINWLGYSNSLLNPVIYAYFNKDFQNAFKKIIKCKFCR

D(3) dopamine receptor = D(3) dopamine receptor (Homo sapiens, UniProt P35462); test: Compound was tested for binding affinity using [3H]spiperone against cloned human Dopamine receptor D3 expressed in CHO-K1 cells; format: cell-based
Sequence of D(3) dopamine receptor (P35462 whole entry): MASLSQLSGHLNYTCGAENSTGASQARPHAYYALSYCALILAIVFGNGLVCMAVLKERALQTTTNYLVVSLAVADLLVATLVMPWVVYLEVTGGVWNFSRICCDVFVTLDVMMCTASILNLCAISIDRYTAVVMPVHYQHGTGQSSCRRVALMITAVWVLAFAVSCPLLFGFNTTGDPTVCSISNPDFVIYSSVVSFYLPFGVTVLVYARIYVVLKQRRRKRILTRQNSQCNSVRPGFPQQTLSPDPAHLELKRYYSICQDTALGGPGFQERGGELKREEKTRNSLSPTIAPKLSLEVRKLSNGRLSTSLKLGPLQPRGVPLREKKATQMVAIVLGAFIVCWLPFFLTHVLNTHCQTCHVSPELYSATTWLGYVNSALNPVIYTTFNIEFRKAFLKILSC
Summary of the method: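 Cloned human receptors expressed in CHO-K1 cells, displacement of [3H]spiperone; Ki from six concentrations run in triplicate, nonlinear regression.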

Rattus norvegicus [10] = test: Behavioral effect expressed as catalepsy test in rats, po; NA=Not active; format: functional, organism-based
Summary of the method: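 Rats dosed orally; front paws placed on an elevated bar, time (s) paws stayed on bar recorded over three consecutive 1-min trials, retested 2 h postdose. Value is mean response time for third trial.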

Rattus norvegicus [11] = test: Compound was tested for the levels of striatal dopamine synthesis in rat after a dosage of 10 mg/kg intraperitoneally and expressed as % of control; format: functional; conditions: route intraperitoneal
Summary of the method: (§1)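 Rats given drug 10 mg/kg ip 60 min before and NSD 1015 (decarboxylase inhibitor) 30 min before decapitation; striatal and hippocampal DOPA by HPLC with electrochemical detection, as percentage increase over control; mean of 4 animals.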

Rattus norvegicus [12] = test: Compound was tested for the levels of hippocampal dopamine synthesis in rat after a dosage of 10 mg/kg intraperitoneally and expressed as % of control; format: functional, Hippocampus; conditions: route intraperitoneal; summary of the method: as §1
[13] = biological target: T2, D(4) dopamine receptor (Homo sapiens); test: Compound was tested for the inhibition of [3H]-thymidine uptake in CHO p-5 cells transfected with Dopamine receptor D4.2; format: functional, cell-based

| Ki (D(4) dopamine receptor) [nM] | Ki [2] [µM] | Structure (SMILES) | also measured |
| --- | --- | --- | --- |
| 227 | – | CC(C)(C)c1ccc(N2CCN(Cc3ccc4ccc(=O)oc4c3)CC2)cc1 | – |
| 93 | – | O=c1ccc2ccc(CN3CCN(c4ccc(Cl)cc4)CC3)cc2o1 | – |
| 32 | 4.4 | Cc1cccc(N2CCN(Cc3ccc4ccc(=O)oc4c3)CC2)c1 | – |
| 59 | – | O=c1ccc2ccc(CN3CCN(c4ccc(F)cc4)CC3)cc2o1 | – |
| 11 | 5.836 | Cc1ccc(N2CCN(Cc3ccc4oc(=O)ccc4c3)CC2)cc1 | Control (Rattus norvegicus [11]): 22%; Control (Rattus norvegicus [12]): -16%; Intrinsic activity [13]: 0% |
| 14 | 0.433 | Cc1ccc(N2CCN(Cc3ccc4ccc(=O)oc4c3)CC2)cc1C | – |
| 16 | 1.94 | Cc1ccccc1N1CCN(Cc2ccc3ccc(=O)oc3c2)CC1 | – |
| 75 | – | COc1ccc(N2CCN(Cc3ccc4ccc(=O)oc4c3)CC2)cc1 | – |
| 27 | 5.3 | O=c1ccc2ccc(CN3CCN(c4ccccc4)CC3)cc2o1 | – |

More lines, now with the values behind:

| Structure (SMILES) | Ki (D(4) dopamine receptor) [nM] | Ki [2] [µM] | also measured |
| --- | --- | --- | --- |
| Cc1ccc(N2CCN(Cc3ccc4ccc(=O)oc4c3)CC2)cc1Cl | 6.9 | 5.882 | Intrinsic activity [1]: 0%; Ratio [3]: 852; Control (Rattus norvegicus [4]): 19%; Control (Rattus norvegicus [5]): 27% |
| O=c1ccc2ccc(CNCCNc3ccccc3)cc2o1 | – | – | Intrinsic activity [1]: 0%; Behavioral effect (Mus musculus): Active; Ki [6]: > 4.35 µM; Control (Rattus norvegicus [7]): inactive; Control (Rattus norvegicus [4]): 20%; ED50 (Rattus norvegicus [8]): 3 mg/kg; Ki [9]: 3.71 µM; Ki (D(3) dopamine receptor): 424 nM; Control (Rattus norvegicus [5]): 32%; Control (Rattus norvegicus [10]): inactive |
| CCN(CCNCc1ccc2ccc(=O)oc2c1)c1ccccc1 | 2660 | – | – |
| CCN(CCNc1ccccc1)Cc1ccc2ccc(=O)oc2c1 | 410 | – | – |
| Cc1cccc(N2CCN(Cc3ccc4oc(=O)ccc4c3)CC2)c1 | 74 | – | – |
| Cc1ccc(NCCNCc2ccc3ccc(=O)oc3c2)cc1 | – | – | Intrinsic activity [1]: 0% |
| O=c1ccc2ccc(CN3CCC(c4ccccc4)CC3)cc2o1 | 19 | – | – |
| O=c1ccc2ccc(CN3CC=C(c4ccccc4)CC3)cc2o1 | 4.4 | 0.121 | – |
